Values joined by “and” are separate entries in the source; they are usually repeats but may differ in a detail not shown here. Equal values may be shown once.
Assays:
[1] = tested on: HEK-293T; assay: Multiplex assay against HEK293T; format: toxicity, cell-based; conditions: human
Outline: (§1)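 Cells stained live at seeding with Hoechst33342, BioTracker Green Microtubule Cytoskeleton Dye, MitoTracker Red and Annexin V Alexa Fluor 680 were imaged on a CQ1 microscope at 37°C and 5% CO2 after compound addition. Their classification by CellPathfinder machine-learning gating ran from Hoechst high-intensity objects versus normal cells, to healthy, pyknosed or fragmented nuclei among normal cells, to mitotic or apoptotic among pyknosed cells. Tubulin, mitochondrial-mass and membrane-permeability phenotypes are per cents of healthy-nucleus cells.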

[2] = tested on: U2OS; assay: Multiplex assay against U2OS; format: toxicity, cell-based; conditions: human; outline: as §1
[3] = 24 h, 10 µM, compound concentration 10 uM
[4] = 48 h, 1 µM, compound concentration 1 uM
[5] = 48 h, 10 µM, compound concentration 10 uM
[6] = 12 h, 1 µM, compound concentration 1 uM
[7] = 12 h, 10 µM, compound concentration 10 uM
[8] = 24 h, 1 µM, compound concentration 1 uM

## CCCN1CCC[C@@H]2Cc3n[nH]cc3C[C@H]21.Cl [QUINPIROLE HYDROCHLORIDE]
[1]; [3]
  Population Apoptotic (%): 45% and 43%
  Population Fragmented Nuclei (%): 10% and 7%
  Population Healthy Nuclei (%): 77% and 78%
  Population Hoechst High Intensity Objects (%): 4% and 2%
  Population Membrane Permeable-Phenotype (%): 0%
  Population Mitochondria Different-Phenotype (%): 38% and 43%
  Population Mitotic Cells (%): 54% and 56%
  Population Normal (%): 95% and 97%
  Population Pyknosed Nuclei (%): 11% and 13%
  Population Tubulin-Different-Phenotype (%): 27% and 13%
  Total Cell Count: 529 and 406
[1]; [4]
  Population Apoptotic (%): 21% and 33%
  Population Fragmented Nuclei (%): 16% and 11%
  Population Healthy Nuclei (%): 76% and 84%
  Population Hoechst High Intensity Objects (%): 1% and 2%
  Population Membrane Permeable-Phenotype (%): 1%
  Population Mitochondria Different-Phenotype (%): 9% and 19%
  Population Mitotic Cells (%): 78% and 66%
  Population Normal (%): 98%
  Population Pyknosed Nuclei (%): 6% and 4%
  Population Tubulin-Different-Phenotype (%): 10% and 8%
  Total Cell Count: 1105 and 649
[1]; [5]
  Population Apoptotic (%): 40% and 33%
  Population Fragmented Nuclei (%): 15% and 13%
  Population Healthy Nuclei (%): 78% and 80%
  Population Hoechst High Intensity Objects (%): 2% and 1%
  Population Membrane Permeable-Phenotype (%): 1% and 0%
  Population Mitochondria Different-Phenotype (%): 23% and 28%
  Population Mitotic Cells (%): 59% and 66%
  Population Normal (%): 97% and 98%
  Population Pyknosed Nuclei (%): 6%
  Population Tubulin-Different-Phenotype (%): 15% and 13%
  Total Cell Count: 772 and 654
[2]; [6]
  Population Apoptotic (%): 71% and 61%
  Population Fragmented Nuclei (%): 31% and 21%
  Population Healthy Nuclei (%): 60% and 67%
  Population Hoechst High Intensity Objects (%): 2% and 0%
  Population Membrane Permeable-Phenotype (%): 7% and 2%
  Population Mitochondria Different-Phenotype (%): 1%
  Population Mitotic Cells (%): 28% and 38%
  Population Normal (%): 97% and 100%
  Population Pyknosed Nuclei (%): 8% and 11%
  Population Tubulin-Different-Phenotype (%): 3% and 2%
  Total Cell Count: 265 and 118
[2]; [7]
  Population Apoptotic (%): 58% and 100%
  Population Fragmented Nuclei (%): 19% and 9%
  Population Healthy Nuclei (%): 72% and 85%
  Population Hoechst High Intensity Objects (%): 1% and 2%
  Population Membrane Permeable-Phenotype (%): 2% and 6%
  Population Mitochondria Different-Phenotype (%): 0% and 5%
  Population Normal (%): 98% and 97%
  Population Pyknosed Nuclei (%): 7% and 4%
  Population Tubulin-Different-Phenotype (%): 1% and 2%
  Total Cell Count: 228 and 126
[2]; [8]
  Population Apoptotic (%): 68% and 77%
  Population Fragmented Nuclei (%): 27% and 18%
  Population Healthy Nuclei (%): 64% and 68%
  Population Hoechst High Intensity Objects (%): 1% and 0%
  Population Membrane Permeable-Phenotype (%): 4%
  Population Mitochondria Different-Phenotype (%): 3% and 4%
  Population Mitotic Cells (%): 31% and 22%
  Population Normal (%): 98% and 100%
  Population Pyknosed Nuclei (%): 7% and 13%
  Population Tubulin-Different-Phenotype (%): 3% and 4%
  Total Cell Count: 299 and 138
[2]; [3]
  Population Apoptotic (%): 88% and 92%
  Population Fragmented Nuclei (%): 13% and 9%
  Population Healthy Nuclei (%): 80% and 82%
  Population Hoechst High Intensity Objects (%): 2% and 0%
  Population Membrane Permeable-Phenotype (%): 2% and 0%
  Population Mitochondria Different-Phenotype (%): 0% and 1%
  Population Mitotic Cells (%): 11% and 7%
  Population Normal (%): 97% and 99%
  Population Pyknosed Nuclei (%): 6% and 8%
  Population Tubulin-Different-Phenotype (%): 1% and 0%
  Total Cell Count: 281 and 163
[2]; [4]
  Population Apoptotic (%): 75% and 78%
  Population Fragmented Nuclei (%): 19% and 17%
  Population Healthy Nuclei (%): 74% and 69%
  Population Hoechst High Intensity Objects (%): 1% and 3%
  Population Membrane Permeable-Phenotype (%): 4%
  Population Mitochondria Different-Phenotype (%): 1% and 5%
  Population Mitotic Cells (%): 25% and 21%
  Population Normal (%): 98% and 96%
  Population Pyknosed Nuclei (%): 6% and 13%
  Population Tubulin-Different-Phenotype (%): 2%
  Total Cell Count: 425 and 180
[2]; [5]
  Population Apoptotic (%): 86% and 91%
  Population Fragmented Nuclei (%): 11% and 12%
  Population Healthy Nuclei (%): 78%
  Population Hoechst High Intensity Objects (%): 3% and 1%
  Population Membrane Permeable-Phenotype (%): 4% and 6%
  Population Mitochondria Different-Phenotype (%): 1% and 4%
  Population Mitotic Cells (%): 13% and 8%
  Population Normal (%): 96% and 98%
  Population Pyknosed Nuclei (%): 9%
  Population Tubulin-Different-Phenotype (%): 3% and 2%
  Total Cell Count: 386 and 251

— ChEMBL document CHEMBL5724801, “EUbOPEN Chemogenomics Library - Multiplex” (2024)
